Active and inactive are the calls of the source.
Assays:
[1] = biological target: T1, Pituitary adenylate cyclase-activating polypeptide type I receptor (Homo sapiens, UniProt P41586); experiment: Antagonist activity at PAC1 receptor (unknown origin) expressed in CHO cells assessed as inhibition of PACAP-induced inhibition of CREB phosphorylation at 1 nM preincubated for 30 mins followed by PACAP stimulation and measured after 30 mins by Western blot analysis relative to control; values are per cent of control; settings: time 60.0 min
Target sequence in this assay (P41586 21-468 limits assumed): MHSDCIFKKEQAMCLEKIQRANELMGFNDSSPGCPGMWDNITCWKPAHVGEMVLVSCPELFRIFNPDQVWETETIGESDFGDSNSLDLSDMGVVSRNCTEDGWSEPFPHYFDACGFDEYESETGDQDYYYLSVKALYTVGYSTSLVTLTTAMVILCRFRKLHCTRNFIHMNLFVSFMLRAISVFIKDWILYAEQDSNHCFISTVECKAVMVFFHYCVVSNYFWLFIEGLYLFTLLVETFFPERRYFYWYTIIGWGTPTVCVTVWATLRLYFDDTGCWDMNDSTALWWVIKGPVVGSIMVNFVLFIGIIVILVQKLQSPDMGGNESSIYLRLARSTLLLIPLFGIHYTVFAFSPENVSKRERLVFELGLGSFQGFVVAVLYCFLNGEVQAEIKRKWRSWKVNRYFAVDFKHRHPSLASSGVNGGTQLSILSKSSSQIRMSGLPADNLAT

[2] = Effect on nociception on contralateral paw in ddy mouse model of spinal nerve ligation-induced neuropathic pain at 100 pmol, it administered as single dose measured up to 24 hrs; format: ADME; settings: in vivo, icv_or_intrathecal
[3] = biological target: T1, Pituitary adenylate cyclase-activating polypeptide type I receptor; experiment: Antagonist activity at PAC1 receptor (unknown origin) expressed in CHO cells assessed as inhibition of PACAP-induced inhibition of CREB phosphorylation preincubated for 30 mins followed by PACAP stimulation and measured after 30 mins by Western blot analysis; format: cell-based; settings: for inhibition: filed as antagonist, time 60.0 min
Summary of the method: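 PAC1/CHO cells seeded at 1×10^5 cells/well and grown 48 h, then pretreated 30 min with agent over 10 pM to 10 nM (vehicle 0.1% DMSO). Stimulated with PACAP 1 nM for 30 min. Western blot of 20 µg lysate for phospho-CREB (Ser133) and total CREB, with pCREB normalised to total CREB. IC50 taken from the dose series. n = 3-5.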

[4] = Effect on nociception on contralateral paw in ddy mouse model of spinal nerve ligation-induced neuropathic pain at 30 mg/kg, po administered as single dose measured up to 24 hrs; format: ADME, organism-based; settings: in vivo
Summary of the method: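 Spinal nerve ligation performed in male ddY mice. On day 14 after SNL, a single oral dose of 30 mg/kg given. Ipsilateral and contralateral hind-paw 50% gram thresholds measured by von Frey up-down method at serial times after dosing. n = 6 per group, compared with vehicle.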

Mus musculus [5] = experiment: Antiallodynic activity in ddy mouse model of spinal nerve ligation-induced neuropathic pain assessed as […] at 100 pmol, it administered as single dose measured up to 24 hrs; format: functional, organism-based; settings: time hrs <=24
Mus musculus [6] = species on record: Mus musculus; experiment: Antiallodynic activity in PACAP-induced mechanical allodynia ddy mouse model assessed as increase in ipsilateral paw withdrawal threshold at 100 pmol, it; format: functional, organism-based
Summary of the method: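 Male ddY mice, 6 weeks old at start. Agent 100 pmol co-injected i.t. with PACAP 100 pmol in 5 µl by lumbar (L5/L6) puncture; diluted in PBS or ACSF. Hind-paw 50% withdrawal threshold measured with von Frey hairs by the up-down method. n = 6, compared with vehicle.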

Row | residual activity [1] [%] | IC50 [3] [nM] | inhibition [3] | Compound | Activity [2] | Activity [4] | Activity (Mus musculus [5]) | Activity (Mus musculus [6])
1 | 11.9 | < 0.01 | Dose-dependent effect | O=C(NCCc1c[nH]cn1)C1CC(=O)N(c2n[nH]c3c(Cl)cccc23)C1 (centres undefined) | Non-Toxic | Non-Toxic | Active | Active
2 | 30.6 | 0.182 | Dose-dependent effect | O=C(NCCc1c[nH]cn1)C1CC(=O)N(c2n[nH]c3ccccc23)C1 (centres undefined) | Non-Toxic | Non-Toxic | Active | Active

Source: ChEMBL document CHEMBL4680128, “Synthesis of a novel and potent small-molecule antagonist of PAC1 receptor for the treatment of neuropathic pain” (Eur J Med Chem, 2020)
